Values after ≈ are worked out from the molar mass of the structure shown. Numbered stars: 1 amine (or outer) side, 2 acyl side, 3 side chain; on linkers, the order of the positions; unused ones are H or OH. Bridge positions count the residues as written; N and C are the ends. Square brackets hold non-standard residues; d marks the D form. Peptide text beside a SMILES is read from it. * marks the point of attachment. pTerphenylCO(4''-OnC5H11) = CCCCCOc1ccc(-c2ccc(-c3ccc(C(=O)*)cc3)cc2)cc1; Orn(4R-OH,5R-OH) = O=C([C@H](C[C@@H](O)[C@@H](O)N[*:3])N[*:1])[*:2]; X16 = O=C(c1ccc(OCCOCCC23C[C@H]4C[C@@H](C2)C[C@@H](C3)C4)cc1)*; hTyr(3S-OH,4S-OH) = N[C@H](C(=O)O)[C@H](O)[C@@H](O)c1ccc(O)cc1; X17 = CCCCOCCOc1ccc(C#Cc2ccc(-c3ccc(C(=O)*)cc3)cc2)cc1; X20 = CCCCCOc1ccc(C#Cc2ccc(-c3ccc(C(=O)*)cc3)cc2)cc1; X7 = CCCCCCOc1ccc(-c2ccc(-c3ccc(C(=O)*)cc3)cc2)cc1; Pro(3S-OH,4S-Me) = C[C@H]1CN[C@H](C(=O)O)[C@H]1O; X14 = COc1ccc(C#Cc2ccc(-c3ccc(C(=O)*)cc3)cc2)cc1; X8 = O=C(c1ccc(-c2ccc(C#Cc3ccccc3)cc2)cc1)*; Hyp = O=C(O)[C@@H]1C[C@@H](O)CN1
Key:
[1] = tested on: Candida albicans; test: Antifungal activity against Candida albicans; type: functional
How it was run: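 Broth microdilution, C. albicans A26 (ATCC 62342) grown on Sabouraud dextrose agar at 35 °C; inoculum 1 × 10^5 conidia/mL in antibiotic 3 broth. Compounds dissolved at 1.0 mg/mL in methanol, 2-fold serial dilutions from 80 µg/mL, duplicate. Read after 48 h at 35 °C. MIC = lowest concentration completely inhibiting visible growth.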

[2] = molecular target: Beta-1,3-glucan synthase (Candida albicans) (UniProt O13428); test: In vitro inhibition of glucan synthase obtained from Candida albicans at a concentration of 10 ug/mL.
Beta-1,3-glucan synthase (Candida albicans), sequence (O13428 as listed by the source): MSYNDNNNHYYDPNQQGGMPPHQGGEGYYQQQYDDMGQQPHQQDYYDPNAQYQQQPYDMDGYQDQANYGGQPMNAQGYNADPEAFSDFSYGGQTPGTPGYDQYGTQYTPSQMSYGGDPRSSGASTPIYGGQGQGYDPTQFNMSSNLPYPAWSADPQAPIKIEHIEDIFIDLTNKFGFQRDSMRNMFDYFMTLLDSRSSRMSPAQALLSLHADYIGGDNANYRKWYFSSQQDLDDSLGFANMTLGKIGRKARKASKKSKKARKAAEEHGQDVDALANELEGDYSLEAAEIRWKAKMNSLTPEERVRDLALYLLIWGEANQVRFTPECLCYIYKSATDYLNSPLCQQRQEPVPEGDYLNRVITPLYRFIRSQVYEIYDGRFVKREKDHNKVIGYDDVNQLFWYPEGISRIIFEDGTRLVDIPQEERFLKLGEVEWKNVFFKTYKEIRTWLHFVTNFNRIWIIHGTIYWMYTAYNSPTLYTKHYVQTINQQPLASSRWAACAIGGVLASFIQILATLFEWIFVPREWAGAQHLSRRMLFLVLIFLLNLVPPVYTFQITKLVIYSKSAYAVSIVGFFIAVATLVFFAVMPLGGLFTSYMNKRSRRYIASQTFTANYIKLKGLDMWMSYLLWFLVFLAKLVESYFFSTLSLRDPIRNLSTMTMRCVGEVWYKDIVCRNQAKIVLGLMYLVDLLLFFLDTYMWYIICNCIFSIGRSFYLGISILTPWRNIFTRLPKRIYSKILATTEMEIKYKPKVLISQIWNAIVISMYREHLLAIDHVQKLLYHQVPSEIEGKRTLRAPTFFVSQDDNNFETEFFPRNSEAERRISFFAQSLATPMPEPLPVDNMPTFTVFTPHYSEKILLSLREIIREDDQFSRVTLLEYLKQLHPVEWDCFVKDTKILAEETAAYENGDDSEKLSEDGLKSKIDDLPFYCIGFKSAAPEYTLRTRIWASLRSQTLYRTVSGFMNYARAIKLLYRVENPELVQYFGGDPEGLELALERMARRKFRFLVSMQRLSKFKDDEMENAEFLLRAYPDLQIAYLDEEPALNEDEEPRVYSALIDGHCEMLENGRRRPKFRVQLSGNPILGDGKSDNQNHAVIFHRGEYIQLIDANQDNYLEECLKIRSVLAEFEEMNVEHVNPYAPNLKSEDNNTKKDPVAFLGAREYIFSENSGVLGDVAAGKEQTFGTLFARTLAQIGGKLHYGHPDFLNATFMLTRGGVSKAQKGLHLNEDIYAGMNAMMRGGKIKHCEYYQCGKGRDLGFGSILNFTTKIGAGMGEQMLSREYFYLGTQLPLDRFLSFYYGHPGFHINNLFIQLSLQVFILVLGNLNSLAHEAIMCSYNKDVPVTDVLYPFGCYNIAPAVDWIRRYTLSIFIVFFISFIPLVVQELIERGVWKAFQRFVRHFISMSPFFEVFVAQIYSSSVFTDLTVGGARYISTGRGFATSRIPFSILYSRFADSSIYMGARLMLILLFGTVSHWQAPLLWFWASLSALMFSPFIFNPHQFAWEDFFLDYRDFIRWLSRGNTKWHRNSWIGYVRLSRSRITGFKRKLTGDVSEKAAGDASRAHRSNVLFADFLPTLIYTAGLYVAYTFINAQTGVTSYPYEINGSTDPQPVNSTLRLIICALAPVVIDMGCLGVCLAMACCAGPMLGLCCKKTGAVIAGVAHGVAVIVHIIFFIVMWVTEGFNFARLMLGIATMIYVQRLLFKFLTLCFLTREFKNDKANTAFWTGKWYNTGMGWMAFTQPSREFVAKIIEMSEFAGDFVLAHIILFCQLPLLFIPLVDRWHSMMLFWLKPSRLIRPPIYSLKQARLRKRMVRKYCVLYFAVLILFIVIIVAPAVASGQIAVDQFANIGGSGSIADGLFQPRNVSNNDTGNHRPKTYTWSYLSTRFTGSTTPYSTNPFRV
How it was run: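 Purified, solubilized β-(1,3)-D-glucan synthase prepared from C. albicans. Percent inhibition measured at 10 µg/mL compound, single determination.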

[3] = tested on: Candida albicans; test: In vivo antifungal activity administered intraperitoneally against Candida albicans infections in mice.; type: functional; conditions: ip
How it was run: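 Male ICR mice (18-20 g), X-irradiated with 400 r 24 h before iv tail-vein infection with 2 × 10^6 C. albicans A26 cells in saline. Compounds suspended in β-cyclodextrin, given parenterally at 0, 4, 24 and 48 h post-infection. 10 mice per dose, top dose 10 mg/kg with 2-fold dilutions down to 0.039 mg/kg. 7-day survival; ED50 by Reed-Muench.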

[4] = tested on: Candida albicans; test: In vivo antifungal activity administered orally against Candida albicans infections in mice.; type: functional; conditions: po
How it was run: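 X-irradiated (400 r, 24 h prior) male ICR mice infected iv with 2 × 10^6 C. albicans A26 cells. Oral gavage in cremophor (5%)/linoleic acid (8%)/water vehicle, b.i.d. × 4 starting immediately post-infection. 10 mice per dose level. Study ends at day 7; ED50 = dose giving 50% survival, by Reed-Muench.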

SMILES | MIC [1] [µg/mL] | inhibition [2] [%] | ED50 [3] [mg/kg] | ED50 [4] [mg/kg]
CCCCCOc1ccc(-c2ccc(-c3ccc(C(=O)N[C@H]4C[C@@H](O)[C@@H](O)NC(=O)[C@@H]5[C@@H](O)[C@@H](C)CN5C(=O)[C@H]([C@@H](C)O)NC(=O)[C@H]([C@H](O)[C@@H](O)c5ccc(O)cc5)NC(=O)[C@@H]5C[C@@H](O)CN5C(=O)[C@H]([C@@H](C)O)NC4=O)cc3)cc2)cc1 [ANIDULAFUNGIN] ({pTerphenylCO(4''-OnC5H11)}-[Orn(4R-OH,5R-OH)]T[Hyp][hTyr(3S-OH,4S-OH)]T[Pro(3S-OH,4S-Me)]; lactam 1-C) | 0.005 (≈ 0.00438 µM) | 75 | 0.3 | 7.8
C[C@@H](O)[C@@H]1NC(=O)[C@H]([C@H](O)[C@@H](O)c2ccc(O)cc2)NC(=O)[C@@H]2C[C@@H](O)CN2C(=O)[C@H]([C@@H](C)O)NC(=O)[C@@H](NC(=O)c2ccc(-c3ccc(C#Cc4ccccc4)cc3)cc2)C[C@@H](O)[C@@H](O)NC(=O)[C@@H]2[C@@H](O)[C@@H](C)CN2C1=O (X8-[Orn(4R-OH,5R-OH)]T[Hyp][hTyr(3S-OH,4S-OH)]T[Pro(3S-OH,4S-Me)]; lactam 1-C) | 0.039 (≈ 0.0362 µM) | 75.8 | 0.6 | 18.8
CCCCCOc1ccc(C#Cc2ccc(-c3ccc(C(=O)N[C@H]4C[C@@H](O)[C@@H](O)NC(=O)[C@@H]5[C@@H](O)[C@@H](C)CN5C(=O)[C@H]([C@@H](C)O)NC(=O)[C@H]([C@H](O)[C@@H](O)c5ccc(O)cc5)NC(=O)[C@@H]5C[C@@H](O)CN5C(=O)[C@H]([C@@H](C)O)NC4=O)cc3)cc2)cc1 (X20-[Orn(4R-OH,5R-OH)]T[Hyp][hTyr(3S-OH,4S-OH)]T[Pro(3S-OH,4S-Me)]; lactam 1-C) | < 0.01 | 82.3 |  | 8.8
CCCCCCOc1ccc(-c2ccc(-c3ccc(C(=O)N[C@H]4C[C@@H](O)[C@@H](O)NC(=O)[C@@H]5[C@@H](O)[C@@H](C)CN5C(=O)[C@H]([C@@H](C)O)NC(=O)[C@H]([C@H](O)[C@@H](O)c5ccc(O)cc5)NC(=O)[C@@H]5C[C@@H](O)CN5C(=O)[C@H]([C@@H](C)O)NC4=O)cc3)cc2)cc1 (X7-[Orn(4R-OH,5R-OH)]T[Hyp][hTyr(3S-OH,4S-OH)]T[Pro(3S-OH,4S-Me)]; lactam 1-C) | 0.03 (≈ 0.026 µM) |  | 0.8 | 6.8
COc1ccc(C#Cc2ccc(-c3ccc(C(=O)N[C@H]4C[C@@H](O)[C@@H](O)NC(=O)[C@@H]5[C@@H](O)[C@@H](C)CN5C(=O)[C@H]([C@@H](C)O)NC(=O)[C@H]([C@H](O)[C@@H](O)c5ccc(O)cc5)NC(=O)[C@@H]5C[C@@H](O)CN5C(=O)[C@H]([C@@H](C)O)NC4=O)cc3)cc2)cc1 (X14-[Orn(4R-OH,5R-OH)]T[Hyp][hTyr(3S-OH,4S-OH)]T[Pro(3S-OH,4S-Me)]; lactam 1-C) | 0.02 (≈ 0.018 µM) | 81 |  | 19
CCCCOCCOc1ccc(C#Cc2ccc(-c3ccc(C(=O)N[C@H]4C[C@@H](O)[C@@H](O)NC(=O)[C@@H]5[C@@H](O)[C@@H](C)CN5C(=O)[C@H]([C@@H](C)O)NC(=O)[C@H]([C@H](O)[C@@H](O)c5ccc(O)cc5)NC(=O)[C@@H]5C[C@@H](O)CN5C(=O)[C@H]([C@@H](C)O)NC4=O)cc3)cc2)cc1 (X17-[Orn(4R-OH,5R-OH)]T[Hyp][hTyr(3S-OH,4S-OH)]T[Pro(3S-OH,4S-Me)]; lactam 1-C) | 0.02 (≈ 0.0167 µM) | 81.9 |  | 10.6
C[C@@H](O)[C@@H]1NC(=O)[C@H]([C@H](O)[C@@H](O)c2ccc(O)cc2)NC(=O)[C@@H]2C[C@@H](O)CN2C(=O)[C@H]([C@@H](C)O)NC(=O)[C@@H](NC(=O)c2ccc(OCCOCCC34C[C@H]5C[C@@H](C3)C[C@@H](C4)C5)cc2)C[C@@H](O)[C@@H](O)NC(=O)[C@@H]2[C@@H](O)[C@@H](C)CN2C1=O (X16-[Orn(4R-OH,5R-OH)]T[Hyp][hTyr(3S-OH,4S-OH)]T[Pro(3S-OH,4S-Me)]; lactam 1-C) | 0.039 (≈ 0.0347 µM) | 72.3 |  | > 50

Source: ChEMBL document CHEMBL1128519, “Semisynthetic chemical modification of the antifungal lipopeptide echinocandin B (ECB): structure-activity studies of the lipophilic and geometric parameters of polyarylated acyl analogs of ECB” (J Med Chem, 1995)
